According to ChEMBL document CHEMBL1129647, “Targeting delavirdine/atevirdine resistant HIV-1: identification of (alkylamino)piperidine-containing bis(heteroaryl)piperazines as broad spectrum HIV-1 reverse transcriptase inhibitors” (J Med Chem, 1996):

Legend:
[1] = biological target: T1, Human immunodeficiency virus type 1 reverse transcriptase (Human immunodeficiency virus 1, UniProt Q72547, Y181C)
[2] = Bioavailability at an iv dose of 15.7 mg/Kg and po dose of 31.4 mg/Kg; format: ADME, organism-based; conditions: rat, in vivo, read-out: Bioavailabiility
Method in brief: (§1)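 Male Sprague-Dawley rats, fasted, dosed iv and po in a crossover design with a 1 week washout between treatments (N = 3). Compound was given as a solution in propylene glycol/water (80/20, v/v) acidified with a molar excess of methanesulfonic acid. Values are the iv clearance and the absolute oral bioavailability.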

[3] = biological target: T2, Human immunodeficiency virus type 1 reverse transcriptase (Human immunodeficiency virus 1, UniProt Q72547)
[4] = Clearance at an iv dose of 15.7 mg/Kg and po dose of 31.4 mg/Kg; format: ADME, organism-based; conditions: rat, in vivo
Method in brief: as §1

[5] = biological target: T3, Human immunodeficiency virus type 1 reverse transcriptase (Human immunodeficiency virus 1, UniProt Q72547, P236L)
[6] = tested on: Human immunodeficiency virus 1; experiment: Concentration required to inhibit P24 production by 90% against U-90,152 of HIV-1 MF(P236L); format: functional
[7] = tested on: Human immunodeficiency virus 1; experiment: Concentration required to inhibit P24 production by 90% against L-697,661 of HIV-1IIIB(Y181c); format: functional
[8] = tested on: Human immunodeficiency virus 1; experiment: Concentration required to inhibit P24 production by 90% against L-697661 of HIV-1 IIIB (Y181C); format: functional
[9] = Bioavailability at an iv dose of 15 mg/Kg and po dose of 29.1 mg/Kg; format: ADME, organism-based; conditions: in vivo, read-out: Bioavailabiility
Method in brief: as §1

[10] = tested on: Human immunodeficiency virus 1; experiment: Concentration required to inhibit P24 production by 90% against U-90,152 of HIV-1 MF (P236L); format: functional
[11] = tested on: Human immunodeficiency virus 1; experiment: Concentration required to inhibit P24 production by 90% against U-90,152 of HIV-1 IIIB (L100I, M230L); format: functional
[12] = biological target: T3, Human immunodeficiency virus type 1 reverse transcriptase; experiment: Compound was tested for inhibition of HIV-1 P236L reverse transcriptase using dTTP as substrate
[13] = tested on: Human immunodeficiency virus 1; experiment: In vitro inhibition of recombinant HIV-1 IIIB mutant P236L; format: functional, organism-based
[14] = biological target: T3, Human immunodeficiency virus type 1 reverse transcriptase; experiment: Compound was tested for inhibition of HIV-1 P236L reverse transcriptase using poly(rA)300:oligo(dT)10 as substrate
[15] = Clearance at an iv dose of 15 mg/Kg and po dose of 60 mg/Kg; format: ADME, organism-based; conditions: in vivo
Method in brief: as §1

[16] = Clearance at an iv dose of 15 mg/Kg and po dose of 30 mg/Kg; format: ADME, organism-based; conditions: in vivo
Method in brief: as §1

[17] = biological target: T2, Human immunodeficiency virus type 1 reverse transcriptase; experiment: Compound was tested for inhibition of HIV-1 WT reverse transcriptase using dTTP as substrate
[18] = Bioavailability (dose 15 mg/kg i.v. and 30 mg/kg p.o.); format: ADME, organism-based; conditions: in vivo, po
Method in brief: as §1

[19] = Clearance at an iv dose of 15 mg/Kg and po dose of 120 mg/Kg; format: ADME, organism-based; conditions: in vivo
Method in brief: as §1

[20] = Bioavailability at an iv dose of 15 mg/Kg and po dose of 60 mg/Kg; format: ADME, organism-based; conditions: in vivo, read-out: Bioavailabiility
Method in brief: as §1

[21] = tested on: Human immunodeficiency virus 1; experiment: In vitro inhibition of recombinant HIV-1 IIIB mutant WT; format: functional, organism-based
[22] = biological target: T1, Human immunodeficiency virus type 1 reverse transcriptase; experiment: Compound was tested for inhibition of HIV-1 Y181C reverse transcriptase using dTTP as substrate
[23] = biological target: T2, Human immunodeficiency virus type 1 reverse transcriptase; experiment: Compound was tested for inhibition of HIV-1 WT reverse transcriptase using poly(rA)300:oligo(dT)10 as substrate
[24] = Bioavailability at an iv dose of 15 mg/Kg and po dose of 120 mg/Kg; format: ADME, organism-based; conditions: in vivo, read-out: Bioavailabiility
Method in brief: as §1

[25] = Clearance at an iv dose of 15 mg/Kg and po dose of 240 mg/Kg; format: ADME, organism-based; conditions: in vivo
Method in brief: as §1

[26] = biological target: T2, Human immunodeficiency virus type 1 reverse transcriptase; experiment: Compound was tested for inhibition of HIV-1 181C cell line using poly(rA)300:oligo(dT)10 as substrate
Method in brief: (§2)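 Kinetic inhibition study on homodimeric recombinant HIV-1 RTs (WT, P236L, Y181C), varying dTTP or poly(rA):(dT)10 template:primer. Base assay: 28 °C, 10 min, pH 8.3 Tris-HCl, 10 mM MgCl2, 60 mM NaCl, 2 mM DTT, 0.05% NP-40, [3H]TTP incorporation. TCA-precipitated product collected on glass fibre filters and counted. Ki values derived.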

[27] = tested on: Human immunodeficiency virus 1; experiment: In vitro inhibition of recombinant HIV-1 IIIB mutant Y181C; format: functional, organism-based
[28] = Bioavailability at an iv dose of 12 mg/Kg and po dose of 23 mg/Kg; format: ADME, organism-based; conditions: rat, in vivo, read-out: Bioavailabiility
Method in brief: as §1

[29] = Clearance at an iv dose of 12 mg/Kg and po dose of 23 mg/Kg; format: ADME, organism-based; conditions: rat, in vivo
Method in brief: as §1

[30] = Clearance at an iv dose of 16 mg/Kg and po dose of 35 mg/Kg; format: ADME, organism-based; conditions: rat, in vivo
Method in brief: as §1

[31] = Bioavailability at an iv dose of 16 mg/Kg and po dose of 35 mg/Kg; format: ADME, organism-based; conditions: rat, in vivo, read-out: Bioavailabiility
Method in brief: as §1

[32] = tested on: Rattus norvegicus; experiment: Bioavailability at an iv dose of 14 mg/Kg and po dose of 28 mg/Kg; format: ADME, organism-based; conditions: in vivo
Method in brief: as §1

[33] = Clearance at an iv dose of 14 mg/Kg and po dose of 15 mg/Kg; format: ADME, organism-based; conditions: rat, in vivo
Method in brief: as §1

[34] = Bioavailability at an iv dose of 14 mg/Kg and po dose of 15 mg/Kg; format: ADME, organism-based; conditions: rat, in vivo, read-out: Bioavailabiility
Method in brief: as §1

[35] = Bioavailability at an iv dose of 15 mg/Kg and po dose of 30.2 mg/Kg; format: ADME, organism-based; conditions: rat, in vivo, read-out: Bioavailabiility
Method in brief: as §1

[36] = Clearance at an iv dose of 15 mg/Kg and po dose of 30.2 mg/Kg; format: ADME, organism-based; conditions: rat, in vivo
Method in brief: as §1

[37] = Clearance at an iv dose of 15.6 mg/Kg and po dose of 31.2 mg/Kg; format: ADME, organism-based; conditions: rat, in vivo
Method in brief: as §1

[38] = Bioavailability at an iv dose of 15.6 mg/Kg and po dose of 31.2 mg/Kg; format: ADME, organism-based; conditions: rat, in vivo, read-out: Bioavailabiility
Method in brief: as §1

[39] = biological target: T1, Human immunodeficiency virus type 1 reverse transcriptase; experiment: Compound was tested for inhibition of HIV-1 Y181C cell line using poly(rA)300:oligo(dT)10 as substrate
Method in brief: as §2

## CC(C)Nc1cccnc1N(C1CC1)C1CCN(C(=O)c2cc3cc(NS(C)(=O)=O)ccc3[nH]2)CC1
[1]
  IC50: 940 nM
[2]
  bioavailability: 1.6%
[3]
  IC50: 230 nM
[4]
  clearance: 22.6 mL/min/kg
[5]
  IC50: 700 nM

## CCN(c1nc(Cl)ccc1NC(C)(C)C)C1CCN(C(=O)c2cc3cc(NS(C)(=O)=O)ccc3[nH]2)CC1
[1]
  IC50: 3000 nM
[3]
  IC50: 1020 nM
[6]
  IC90: 240 nM
[7]
  IC90: > 300 nM
[5]
  IC50: 1520 nM

## CN(c1ncccc1NC(C)(C)C)C1CCN(C(=O)c2cc3cc(NS(C)(=O)=O)ccc3[nH]2)CC1
[8]
  IC90: 220 nM
[9]
  bioavailability: 44%
[10]
  IC90: 5400 nM
[11]
  IC90: 830 nM

## CCN(c1ncccc1NC(C)(C)C)C1CCN(C(=O)c2cc3cc(NS(C)(=O)=O)ccc3[nH]2)CC1
[12]
  Ki: 1110 nM
[13]
  IC50: 460 nM
[14]
  Ki: 1600 nM
[15]
  clearance: 50 mL/min/kg
[16]
  clearance: 50 mL/min/kg
[17]
  Ki: 1030 nM
[18]; eutheria
  bioavailability: 14%
[19]
  clearance: 50 mL/min/kg
[20]
  bioavailability: 42%
[21]
  IC50: 320 nM
[8]
  IC90: 30 nM
[22]
  Ki: 1920 nM
[23]
  Ki: 1380 nM
[24]
  bioavailability: 124%
[25]
  clearance: 50 mL/min/kg
[26]
  Ki: 3090 nM
[10]
  IC90: 190 nM
[27]
  IC50: 660 nM
[11]
  IC90: 80 nM

## CCNc1cccnc1N1CCN(C(=O)c2cc3cc(OC)ccc3[nH]2)CC1.CS(=O)(=O)O [ATEVIRDINE SULPHATE]
[28]
  bioavailability: 75%
[29]
  clearance: 13 mL/min/kg

## CCN(c1nc(F)ccc1NC(C)(C)C)C1CCN(C(=O)c2cc3cc(NS(=O)(=O)N4CCN(C)CC4)ccc3[nH]2)CC1
[1]
  IC50: 2070 nM
[16]; rat
  clearance: 61 mL/min/kg
[3]
  IC50: 830 nM
[18]; rat
  bioavailability: 54%
[8]
  IC90: 150 nM
[5]
  IC50: 1090 nM
[10]
  IC90: 290 nM
[11]
  IC90: 290 nM

## CCN(c1ncccc1NC(C)C)C1CCN(C(=O)c2cc3cc(NC(=O)N4CCN(C)CC4)ccc3[nH]2)CC1
[1]
  IC50: 410 nM
[16]; rat
  clearance: 50 mL/min/kg
[3]
  IC50: 140 nM
[18]; rat
  bioavailability: 21.3%
[8]
  IC90: 50 nM
[5]
  IC50: 180 nM
[10]
  IC90: 240 nM
[11]
  IC90: 110 nM

## CNC(=O)Nc1ccc2[nH]c(C(=O)N3CCC(N(C)c4ncccc4NC(C)C)CC3)cc2c1
[1]
  IC50: 1600 nM
[30]
  clearance: 42 mL/min/kg
[3]
  IC50: 180 nM
[31]
  bioavailability: 12.3%

## CC(C)Nc1cccnc1N1CCN(C(=O)c2cc3cc(NS(C)(=O)=O)ccc3[nH]2)CC1.CS(=O)(=O)O [DELAVIRDINE MESYLATE]
[32]
  Bioavailabiility: 169%
[33]
  clearance: 13.6 mL/min/kg
[34]
  bioavailability: 64%

## CC(C)Nc1cccnc1N(C)C1CCN(C(=O)c2cc3cc(NS(C)(=O)=O)ccc3[nH]2)CC1
[35]
  bioavailability: 4.3%
[36]
  clearance: 44 mL/min/kg
[8]
  IC90: 1000 nM

## CC(C)Nc1ccnnc1N(C)C1CCN(C(=O)c2cc3cc(NS(C)(=O)=O)ccc3[nH]2)CC1
[37]
  clearance: 40 mL/min/kg
[38]
  bioavailability: 0%
[1]
  IC50: 1310 nM
[3]
  IC50: 740 nM
[5]
  IC50: 4560 nM

## CCN(c1nc(F)ccc1NC(C)(C)C)C1CCN(C(=O)c2cc3cc(NC(=O)N4CCN(C)CC4)ccc3[nH]2)CC1
[12]
  Ki: 2020 nM
[13]
  IC50: 430 nM
[14]
  Ki: 1740 nM
[16]
  clearance: 16 mL/min/kg
[17]
  Ki: 1260 nM
[18]; eutheria
  bioavailability: 42%
[21]
  IC50: 210 nM
[8]
  IC90: 130 nM
[22]
  Ki: 2550 nM
[39]
  Ki: 3030 nM
[23]
  Ki: 1640 nM
[10]
  IC90: 160 nM
[27]
  IC50: 790 nM
[11]
  IC90: 140 nM
